From PubChem
ABHD5 PLIN5 PPI: ABHD5-PLIN5 interaction inhibitors, primary screen, cell lysate, split luciferase complementation, luminescence | Perilipin-5 (Homo sapiens) + 1-acylglycerol-3-phosphate O-acyltransferase ABHD5 (Homo … | Split G. princeps luciferase complementation, 4 h | inhibition, % at 4 µM | hit rate 0.78% among 360,000;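 active = inhibition above the mean inhibition across every tested compound plus 3 SD, cut at about 22% in these data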;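 note: 0% = DMSO only wells and the 100% control is not disclosed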
Target sequence (Q00G26 whole entry, looked up): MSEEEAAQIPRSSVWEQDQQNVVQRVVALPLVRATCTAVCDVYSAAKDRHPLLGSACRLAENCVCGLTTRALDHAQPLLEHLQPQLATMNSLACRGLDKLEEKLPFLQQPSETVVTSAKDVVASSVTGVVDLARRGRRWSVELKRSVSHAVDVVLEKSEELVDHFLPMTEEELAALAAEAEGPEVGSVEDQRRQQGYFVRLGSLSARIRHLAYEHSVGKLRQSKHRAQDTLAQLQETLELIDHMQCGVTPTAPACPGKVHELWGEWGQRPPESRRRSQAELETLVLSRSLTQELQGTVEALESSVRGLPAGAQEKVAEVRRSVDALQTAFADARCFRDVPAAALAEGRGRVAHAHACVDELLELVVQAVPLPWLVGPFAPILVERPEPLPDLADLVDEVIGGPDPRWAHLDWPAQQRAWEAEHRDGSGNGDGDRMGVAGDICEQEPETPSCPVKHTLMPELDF
Target sequence (Q8WTS1 whole entry, looked up): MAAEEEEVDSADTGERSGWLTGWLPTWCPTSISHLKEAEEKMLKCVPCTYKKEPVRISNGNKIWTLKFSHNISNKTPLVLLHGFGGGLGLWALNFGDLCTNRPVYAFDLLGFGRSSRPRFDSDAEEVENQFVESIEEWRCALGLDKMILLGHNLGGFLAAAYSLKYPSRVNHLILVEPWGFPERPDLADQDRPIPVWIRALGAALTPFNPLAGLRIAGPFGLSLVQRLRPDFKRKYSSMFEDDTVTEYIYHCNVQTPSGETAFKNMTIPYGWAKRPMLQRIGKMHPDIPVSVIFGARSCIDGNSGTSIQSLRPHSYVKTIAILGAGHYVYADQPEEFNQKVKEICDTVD
Arrestin-AP2 inh: inhibitors of beta-arrestin/AP2 binding, primary screen, biochemical, GPCR trafficking, flow cytometry; hit rate 0.31% among 340,000; inhibition, % at 10 µM; FITC-arrestin peptide / GST-AP2 beads; AP2 beta2 appendage carries R879A mutation; AID 504490, 2011; beta-arrestin 1 C-terminal peptide binding to AP2 beta2-adaptin appendage (human);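 active = inhibition above a set limit, near 3 SD of compounds lacking own fluorescence, cut at about 54% in these data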;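 note: plate controls were DMSO wells for no effect and 5 µM unlabelled arrestin peptide for full effect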
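System: GST-AP2 R879A glutathione beads; medium: PBS, Tween 20 0.05%, BSA 0.1%; reagent: fluorescein-tagged arrestin peptide at 50 nM final; schedule: pre-incubation 12 min, peptide binding 1 h, room temperature; detection: flow cytometry, FL1 (488/535 nm); read-out: inhibition as reduced fluorescein signal on beads, percent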
MBD2 inh: inhibitors of MBD2 binding to methylated DNA, primary screen, biochemical, TR-FRET, DNA-binding domain, human | Methyl-CpG-binding domain protein 2 (Homo sapiens), Q9UBB5 | MBD2 binding to methylated oligonucleotide | inhibition, % at 4.4 µM | hit rate 0.31% among 370,000 | AID 686964, 2013; in the data active = inhibition above about 13%
Rin1-Abl PPI inh: inhibitors of Rin1-Abl protein binding, primary screen, biochemical, TR-FRET. Tyrosine-protein kinase ABL1 (Homo sapiens) + Ras and Rab interactor 1 (Homo sapiens), …. hit rate 0.4% among 360,000. inhibition, % at 7.35 µM. AID 588664, 2011; in the data active = inhibition above about 5%, passing the limit was not always enough
Beta2AR agonist: beta2AR agonists driving receptor internalization, primary screen, cell-based, FAP fluorogen, flow cytometry | Am2.2-beta2AR cells | response, % (test concentration not listed) | hit rate 0.43% among 340,000;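 active = response above a set limit, near 3 SD of response in nonfluorescent compounds, cut at about 42% in these data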
UHRF1 MBD2 ctr: UHRF1 methylated DNA binding inhibitors, primary screen, counter-screen for MBD2 inhibitor project, biochemical, TR-FRET, human UHRF1, single concentration | inhibition, % at 4.4 µM | AID 687016, 2013 | E3 ubiquitin-protein ligase UHRF1 (Homo sapiens), Q96T88 | hit rate 0.75% among 370,000 | UHRF1 binding to methylated oligo; in the data active = inhibition above about 21%;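 note: UHRF1 SRA domain binding a hemimethylated CpG hairpin DNA probe; 0% = median of test compound wells and 100% = reference inhibitor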
ABHD5-PLIN5 conf: ABHD5-PLIN5 interaction inhibitors, confirmation, biochemical, luminescence. inhibition, % at 4 µM. AID 651612, 2012. hit rate 67% among 2,200. shares compounds with ABHD5 PLIN5 PPI; in the data active = inhibition above about 23%;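 note: 0% = DMSO vehicle wells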
HNF4 counter: HNF4 dimerization inhibitors, counter-screen for ABHD5-PLIN5 interaction inhibitor project, biochemical, split-luciferase complementation, luminescence | AID 651674, 2012 | hit rate 77% among 2,200 | shares compounds with ABHD5 PLIN5 PPI | inhibition, % at 4 µM;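 active = mean inhibition across replicate wells exceeding the computed hit threshold, cut at about 13% in these data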;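 note: light from luciferase halves that rejoin when HNF4 fusion proteins dimerize; 0% = DMSO only wells and the 100% control is not given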
The depositor's hits bear a star; x = not tested or not shown. This is a sample that favours compounds with a hit; in the whole collection about 2.5% have one here.

SMILES	ABHD5 PLIN5 PPI	Arrestin-AP2 inh	MBD2 inh	Rin1-Abl PPI inh	Beta2AR agonist	UHRF1 MBD2 ctr	ABHD5-PLIN5 conf	HNF4 counter
CC(C)(C)c1ccc(-c2nnc3n2N=C(c2ccc(Cl)cc2)CS3)cc1	x	x	4	x	x	0	x	x
CCOC(=O)N1CCN(C(=O)C[C@H]2C[C@@]3(C(=O)OC)C(=C[C@H](COCc4ccccc4)O[C@@H]3C)N(Cc3ccc(Cl)cc3Cl)C2=O)CC1	x	x	2	x	x	2	x	x
Cc1ccc2c(c1)N(CCCC(=O)NCc1cccs1)C(=O)CO2	x	x	-1	x	x	-1	x	x
O=C(O)c1cccc(-c2ccc3c(c2)OCO3)c1	88*	-26	-1	-5	0	1	2	4
CSc1ccc(SC2CN(Cc3ccc(C)cc3)S(=O)(=O)C2)cc1 (stereo not drawn)	x	x	0	x	x	0	x	x
O=C(Nc1cccc(N2C(=O)C=CC2=O)c1)c1cccs1	30*	11	1	2	53*	1	48*	96*
COc1ccc(C(=O)/C=C2/C(=O)Nc3ccccc32)cc1OC	43*	5	-9	0	-20	-1	53*	85*
COc1cccc(NC(=O)CSc2c3c(nc4ccccc24)CCCC3)c1	34*	8	3	-6	12	-1	39*	46*
O=[S@]1Oc2ccccc2-c2ccccc21	25*	21	9	1	-7	0	83*	99*
Cc1c(Cl)c([N+](=O)[O-])nn1CCCC(=O)Nc1sc2c(c1C#N)CCC2	0	-2	-2	2	4	-1	x	x
CCOC(=O)[C@]12CCCCC/C=C\1N(Cc1ccc(OC)cc1)C(=O)[C@H]2CC(=O)N1CCN(C(=O)C2CC2)CC1	x	x	-3	x	x	0	x	x
N#CC(C#N)=C1C=CC=CN1/C(=C\c1ccco1)C(=O)c1ccc(-c2ccccc2)cc1	66*	8	-3	-4	18	-1	104*	111*
CCSc1nccc(-c2nn(-c3ccc(C)cc3)ccc2=O)n1	-6	-5	3	-2	-14	5	x	x
CC#CC[N+](C)(C)CCCCCCCCCCCC	27*	7	0	-1	11	-3	13	0
CCn1c(=O)cc(SCC(=O)NCCCN2CCC(C)CC2)c2ccccc21	-2	5	0	-15	0	-2	x	x
CCCCN=C(N)NC(=O)OCc1ccccc1	x	x	1	x	x	0	x	x
CCOc1cc(CNCCCN2CCOCC2)cc(Br)c1OCC(=O)Nc1cccc(C(F)(F)F)c1	25*	-8	0	-2	18	3	17	15*
C[C@@H]1CN([C@@H](C)COC(=O)C(C)(C)C)C(=O)c2cc(NC(=O)Nc3ccccc3)ccc2O[C@@H](C)CCCCO[C@H]1CN(C)S(=O)(=O)c1ccc(F)cc1	x	x	2	x	x	1	x	x
FC(F)(F)c1ccccc1Cc1c(-c2ccco2)nc2ccc(Cl)cn12	34*	x	-2	1	x	2	46*	63*
O=C(CSc1nnc(-c2cnccn2)n1-c1ccccc1)Nc1ccc2c(c1)OCCO2	x	x	3	x	x	0	x	x
Cc1cccc(-c2cccc3c4c([nH]c23)[C@@H]2C[C@H](N(C)C(=O)OCc3ccccc3)[C@H]([C@H](C)O)CN2CC4)c1	x	x	0	x	x	-3	x	x
S=c1[nH]nc(-c2cc(-c3ccccc3)n[nH]2)n1/N=C/c1cccc2ccccc12	x	x	-4	x	x	-2	x	x
COc1cccc(/C=C/C(=O)c2cccc([N+](=O)[O-])c2)c1	64*	-13	-2	0	94*	8	97*	97*
Oc1ccc2ccccc2c1CN1CCOCC1	10	7	4	-1	-9	6	x	x
Cc1ccc(NC(=O)OC2CCC23CCCCC3)cc1 (stereo not drawn)	x	x	4	x	x	2	x	x
SMILES	ABHD5 PLIN5 PPI	Arrestin-AP2 inh	MBD2 inh	Rin1-Abl PPI inh	Beta2AR agonist	UHRF1 MBD2 ctr	ABHD5-PLIN5 conf	HNF4 counter
CCOC(=O)C1CCCN(C(=O)c2cc(Nc3ccc(OC)cc3)nc3ccccc23)C1 (stereo not drawn)	29*	1	-3	-3	5	-1	42*	x
C=CCN1C(=O)[C@@H](CC(=O)N2CCCCC2)[C@]2(C(=O)OCC)CCCCC/C=C/12	x	x	-2	x	x	0	x	x
CCS(=O)(=O)c1ncc(Cl)c(C(=O)Nc2ccc(C)cc2)n1	48*	11	-4	0	0	2	72*	78*
CCOC(=O)CSc1nnc(-c2cc(OC)c(OC)c(OC)c2)o1	8	-4	2	2	17	2	x	x
CCOC(=O)[C@H](Cc1ccccc1)NC(=O)[C@H]1C[C@@]2(N3CCCCC3)c3ccccc3N(C(=O)OC(C)(C)C)[C@H]2N1C(=O)OC(C)(C)C	x	x	-1	x	x	-1	x	x
CC(C)Oc1ccc(-c2csc(N3CCC(C(N)=O)CC3)n2)cc1	x	x	7	x	x	-1	x	x
O=c1[nH]c(/C=C/c2ccccc2Cl)c([N+](=O)[O-])c(=O)[nH]1	39*	-11	-6	0	0	-1	71*	61*
COc1ccc(C[C@@H]2OC3(C=CC(=O)C=C3)O[C@H]2Cc2ccc(OC)cc2)cc1	100*	-5	x	6	52*	x	104*	108*
CN1C/C(=C\c2ccc(N3CCOCC3)cc2)C(=O)/C(=C/c2ccc(N3CCOCC3)cc2)C1	30*	-7	-10	-7	14	-7	53*	42*
COc1cccc(/C=C/C(=O)Nc2cccc(C(C)=O)c2)c1OC	0	15	-8	1	28	1	x	x
CC(=O)/C(=C/c1ccccc1)C(=O)Nc1ccccc1C	39*	10	-4	5	43*	-4	86*	71*
COCCCN1C(=O)[C@H](CC(=O)NCc2ccccc2)[C@]2(C(=O)OC)CCCCC=C12	x	x	-2	x	x	3	x	x
O=C1S/C(=C/c2ccc(N3CCOCC3)o2)C(=O)N1Cc1c(F)cccc1Cl	25*	-11	-2	-3	-645	0	23*	36*
COc1ccc(/C=C2/CN(Cc3ccc(OC)cc3OC)C3=N[C@H](c4ccccc4)CC(=O)N32)cc1	x	x	-3	x	x	0	x	x
COc1ccccc1CNC(=O)NCCCN1CCN(c2ccc(F)cc2)CC1	x	x	2	x	x	3	x	x
N=c1c(S(=O)(=O)c2ccccc2)cc2c(=O)n3ccccc3nc2n1Cc1ccco1	25*	-1	-5	-3	6	-2	11	25*
C=CC[C@H]1c2ccccc2[C@H]2N3N=Cc4ccccc4[C@H]3[C@H](CCc3ccccc3)C(=O)N2N1C(=O)c1ccccc1	x	x	-5	x	x	4	x	x
